Data on eight compounds can be found in ChEMBL document CHEMBL4266004, “Series of Alkynyl-Substituted Thienopyrimidines as Inhibitors of Protozoan Parasite Proliferation” (ACS Med Chem Lett, 2018).

In one series the test system is Trypanosoma cruzi. As to the kind of experiment: Antitrypanosomal activity against Trypanosoma cruzi Tulahuen intracellular amastigote harboring beta-galactosidase infected in mouse NIH/3T3 cells after 96 hrs by CPRG reagent based assay. It counts as functional, organism-based. The settings on record: NIH3T3, 96 h.
Series [1] can be described thus: Cytotoxicity against mouse NIH/3T3 cells. It counts as cell-based, NIH3T3. The settings on record: read-out: TC50 (the source's name).
The test system of another series is Leishmania major. In words: Antileishmanial activity against Leishmania major intracellular amastigotes harboring luciferase infected in mouse RAW264.7 cells after 96 hrs by luminescence assay. Particulars: RAW264.7, 96 h. The series is classed as functional, organism-based. The essentials:
(§1)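 L. major amastigotes screened in duplicate or quadruplicate. Selectivity derived as HepG2 TC50 / L. major EC50.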

Series [2] relates to Trypanosoma brucei brucei. In words: Antitrypanosomal activity against Trypanosoma brucei brucei 427 at 5 uM after 48 hrs by presto blue dye based fluorescence assay relative to control. It counts as functional. The essentials:
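Single-concentration screen of bloodstream T. brucei cultures at 5 μM, 5 × 10^4 cells/mL; percent proliferation inhibition recorded.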

The test system of the next series is Plasmodium falciparum. In words: Antimalarial activity against Plasmodium falciparum D6 trophozoites after 72 hrs by SYBR Green I dye-based fluorescence assay. The series is classed as functional, organism-based. Particulars: D6, 72 h. The essentials: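 P. falciparum D6 strain; compounds run in duplicate or quadruplicate; EC50 determined from dose-response.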

A short description of series [3]: Cytotoxicity against human HepG2 cells. It counts as cell-based. Particulars: read-out: TC50 (the source's name).
Series [4] can be described thus: Selectivity index, ratio of TC50 for human HepG2 cells to EC50 for Plasmodium falciparum D6 trophozoites. It counts as toxicity. The settings on record: read-out: Selectivity Index. Summed up: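 P. falciparum D6 screened in duplicate or quadruplicate. Selectivity = HepG2 TC50 / P. falciparum EC50.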
Series [5] can be described thus: Selectivity index, ratio of TC50 for human HepG2 cells to EC50 for Trypanosoma brucei brucei 427. The series is classed as toxicity. Particulars: read-out: Selectivity Index.
Series [6] relates to Trypanosoma brucei brucei. In words: Antitrypanosomal activity against Trypanosoma brucei brucei 427 after 48 hrs by presto blue dye based fluorescence assay. The settings on record: Trypanosoma brucei, 427, 48 h. It counts as functional, organism-based.
Series [7] can be described thus: Selectivity index, ratio of TC50 for human HepG2 cells to EC50 for Leishmania major intracellular amastigotes harboring luciferase infected in mouse RAW264.7 cells. The series is classed as toxicity, cell-based. The settings on record: read-out: Selectivity Index. Summed up: as §1
Series [8] can be described thus: Selectivity index, ratio of TC50 for mouse NIH/3T3 cells to EC50 for Trypanosoma cruzi Tulahuen intracellular amastigote harboring beta-galactosidase. It counts as toxicity, cell-based. The settings on record: read-out: Selectivity Index. Summed up: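 NIH 3T3 cells, the host line for intracellular T. cruzi amastigote culture, tested for toxicity. Selectivity = NIH3T3 TC50 / T. cruzi EC50.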

Structures are written as SMILES.

For `Fc1cccc(COc2ccc(Nc3ncnc4cc(C#CC5CCCC5)sc34)cc2Cl)c1`, the EC50 – broadly, the concentration that produces a half-maximal response – in the series on Trypanosoma cruzi is > 50 µM; in the series with Leishmania major it was > 15 µM; in the series with Plasmodium falciparum, 3.6 µM; in series [6], 0.76 µM. In addition, the CC50 in [1] is > 100 µM; in series [3], > 31 µM. Further, the Activity in series [2] is >75%. Moreover, the figures for the selectivity ratio in series [4] and in [5] were > 8.6 and > 41, respectively.
`COCC#Cc1cc2ncnc(Nc3ccc(OCc4cccc(F)c4)c(Cl)c3)c2s1`: the EC50 was 30.7 µM with Trypanosoma cruzi, 9.4 µM with Leishmania major, 5.9 µM with Plasmodium falciparum and 3.4 µM in [6]. In addition, the CC50 in series [1] was > 50 µM; in series [3] it was > 33 µM. Also, the Activity in [2] is on record as >75%. Besides, the selectivity ratio in [7] was > 3.5; in [4] it was > 5.6; in series [8] it was > 1.6; in series [5] it was > 9.7.
Consider `Fc1cccc(COc2ccc(Nc3ncnc4cc(C#Cc5ccccn5)sc34)cc2Cl)c1`, for which the EC50 worked out at 12 µM with Trypanosoma cruzi, 0.38 µM with Leishmania major, 2 µM in the series on Plasmodium falciparum and 1.3 µM in series [6]. Moreover, the CC50 in series [1] is 27 µM; in series [3], 24 µM. Further, the Activity in [2] is recorded as >75%. In addition, the selectivity ratio in series [7] came to 63; in [4], 12; in series [8], 2.3; in [5], 18.
For the compound `CC(C)(C)OC(=O)N1CCC[C@H]1C#Cc1cc2ncnc(Nc3ccc(OCc4cccc(F)c4)c(Cl)c3)c2s1`, the EC50 in the series with Trypanosoma cruzi was > 50 µM; in the series on Leishmania major, 1.6 µM; with Plasmodium falciparum, 1.7 µM; in [6] it was 1.2 µM. Besides, the CC50 in series [1] was > 100 µM; in series [3], > 26 µM. Moreover, in series [2], the Activity is on record as >75%. Besides, the values for the selectivity ratio in series [7], in [4] and in [5] were > 16, > 15 and > 22, respectively.
With `Fc1cccc(COc2ccc(Nc3ncnc4cc(C#CCN5CCCC5)sc34)cc2Cl)c1`, the EC50 with Trypanosoma cruzi was found to be 1.8 µM; in the series on Leishmania major, 4.1 µM; in the series with Plasmodium falciparum, 1.3 µM; in series [6], 0.28 µM. Besides, the CC50 in series [1] worked out at 6.4 µM; in series [3], 4.9 µM. In addition, the Activity in series [2] was >75%. Also, the selectivity ratio stood at 1.2 in [7], 3.8 in series [4], 3.6 in series [8] and 18 in series [5].
For the compound `Fc1cccc(COc2ccc(Nc3ncnc4cc(C#CCN5CCOCC5)sc34)cc2Cl)c1`, the results for the EC50 with Trypanosoma cruzi, in the series on Leishmania major and with Plasmodium falciparum were 3.4 µM, 7.6 µM and 3 µM, respectively. Also, the results for the CC50 in series [1] and in series [3] were 4.7 µM and > 29 µM, respectively. For the same compound, in series [2], the Activity is on record as 16%. Also, the selectivity ratio in series [7] was > 3.8; in series [4], > 9.7; in [8], 1.4.
Take `Cc1ccc(C(=O)Nc2ccc(S(=O)(=O)O)c3cc(S(=O)(=O)O)cc(S(=O)(=O)O)c23)cc1NC(=O)c1cccc(NC(=O)Nc2cccc(C(=O)Nc3cc(C(=O)Nc4ccc(S(=O)(=O)O)c5cc(S(=O)(=O)O)cc(S(=O)(=O)O)c45)ccc3C)c2)c1` [SURAMIN]: the midpoint of the response in series [6], the EC50, lay at 0.04 µM.
Regarding `CN(C)CC#Cc1cc2c(Nc3ccc(OCc4cccc(F)c4)c(Cl)c3)ncnc2s1`, the concentration giving a half-maximal response (EC50) came to 2.6 µM in the series on Trypanosoma cruzi, 5.5 µM with Leishmania major, 1.5 µM in the series with Plasmodium falciparum and 2.5 µM in series [6]. Further, the CC50 was 41 µM in series [1] and > 32 µM in [3]. For the same compound, the Activity in [2] is reported as >75%. In addition, the selectivity ratio in [7] is > 5.8; in series [4], > 21; in [8], 16; in series [5] it was > 13.
